Assay results reported in ChEMBL document CHEMBL3580607, “Anti-parasitic Guanidine and Pyrimidine Alkaloids from the Marine Sponge Monanchora arbuscula” (J Nat Prod, 2015).
≈ marks a conversion by molar mass, not a printed value. Calls of active or inactive are those of the source. The calls are words filed in the database; no cut-off is given here.

What was measured:
[1] = test system: Leishmania donovani; experiment: Antileishmanial activity against Leishmania donovani; format: functional, organism-based
[2] = test system: Trypanosoma brucei brucei; experiment: Antitrypanosomal activity against Trypanosoma brucei brucei GUTat 3.1 after 72 hrs by Alamar blue assay; format: functional, organism-based; conditions: GUTat 3.1, 72 h
[3] = test system: Trypanosoma cruzi; experiment: Antitrypanosomal activity against trypomastigote stage of Trypanosoma cruzi Y assessed as inhibition of cell viability after 24 hrs by MTT assay; format: functional, organism-based
Method in brief: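 T. cruzi Y-strain trypomastigotes incubated with alkaloids for 24 h; viability by MTT. Benznidazole as standard drug control. IC50 from sigmoidal dose–response curves, mean and standard deviation of replicates from at least two independent assays, 95% CI.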

[4] = test system: Leishmania infantum; experiment: Antileishmanial activity against intracellular amastigote stage of Leishmania infantum MHOM/BR/1972/LD infected in BALB/c mouse peritoneal macrophages assessed as reduction of parasite burden after 120 hrs by Giemsa staining assay; format: functional, organism-based
Method in brief: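 Peritoneal macrophages from BALB/c mice (collected in RPMI-1640 with 10% FBS, 37 °C, 5% CO2) infected with L. infantum amastigotes from spleens of infected hamsters, at a 1:10 macrophage:amastigote ratio. Compound exposure for 120 h, then Giemsa staining; infected macrophages counted out of 500 cells. Miltefosine as standard drug control.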

[5] = test system: LLC-MK2; experiment: Cytotoxicity against rhesus monkey LLC-MK2 cells assessed as inhibition of cell viability after 48 hrs by MTT assay; format: cell-based; conditions: Macaca mulatta, LLC-MK2, 48 h
Method in brief: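 LLC-MK2 rhesus monkey kidney cells seeded at 4 × 10^4 per well, exposed to alkaloids at up to 200 μM for 48 h; viability by MTT. IC50 from sigmoidal dose–response fits with 95% CI, replicates from at least two independent assays.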

[6] = test system: Trypanosoma cruzi; experiment: Potency index, ratio of benznidazole IC50 to compound IC50 for trypomastigote stage of Trypanosoma cruzi Y; format: functional
[7] = test system: Leishmania infantum; experiment: Antileishmanial activity against promastigote stage of Leishmania infantum MHOM/BR/1972/LD assessed as reduction of cell viability after 48 hrs by MTT assay; format: functional, organism-based
Method in brief: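 L. infantum promastigotes exposed to alkaloids dissolved in DMSO, diluted in M-199 medium, highest concentration 156 μM, with internal controls; viability read by MTT after 48 h incubation. IC50 from sigmoidal dose–response curves, mean and standard deviation of replicates from at least two independent assays, with 95% CI.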

[8] = test system: A549; experiment: Cytotoxicity against human A549 cells; format: functional, cell-based
[9] = test system: HeLa; experiment: Cytotoxicity against human HeLa cells; format: functional, cell-based
[10] = test system: MCF7; experiment: Cytotoxicity against human MCF7 cells; format: functional, cell-based
[11] = Cytotoxicity against human MCF10A cells; format: cell-based; conditions: mcf-10a
[12] = test system: Leishmania donovani; experiment: Antileishmanial activity against promastigote stage Leishmania donovani assessed as growth inhibition after 72 hrs by Alamar blue assay; format: functional, organism-based
[13] = Selectivity index, ratio of IC50 for rhesus monkey LLC-MK2 cells to IC50 for trypomastigote stage of Trypanosoma cruzi Y; format: toxicity, cell-based; conditions: read-out: Ratio IC50
Method in brief: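 The ratio divides the LLC-MK2 IC50 by the T. cruzi trypomastigote IC50. LLC-MK2 cells were seeded at 4 × 10^4/well, given compound up to 200 μM for 48 h, and read by MTT. Y-strain trypomastigotes were exposed for 24 h, with MTT read-out. IC50s come from sigmoidal dose–response fits (95% CI), using replicates from at least two independent assays.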

[14] = test system: Leishmania infantum; experiment: Leishmanicidal activity against promastigote stage of Leishmania infantum MHOM/BR/1972/LD assessed as reduction of mitochondrial membrane potential at 2 uM measured after 60 mins by MitoTracker Red CM-H2XROS dye-based fluorimetric microplate reader analysis relative to control; format: functional; set-up: scale not given: the % may be the effect or the level left
Method in brief: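 L. infantum promastigotes at 2 × 10^6/well exposed to 2 μM compound for 60 min, then MitoTracker Red CM-H2XROS (500 nM) added; fluorescence at excitation 540 nm / emission 595 nm. Controls: DMSO, compound alone, untreated parasites, medium without cells.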

[15] = test system: Leishmania infantum; experiment: Antileishmanial activity against promastigote stage of Leishmania infantum MHOM/BR/1972/LD assessed as increase in membrane permeability at 2 uM measured at 60 mins by SYTOX green staining-based fluorimetric microplate reader analysis
[16] = test system: Leishmania infantum; experiment: Leishmanicidal activity against promastigote stage of Leishmania infantum MHOM/BR/1972/LD assessed as increase in reactive oxygen species production at 2 uM measured after 60 mins by H2DCf-DA probe-based fluorimetric microplate reader analysis relative to control; format: functional
Method in brief: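 Promastigotes (2 × 10^6/well) given 2 μM compound for 60 min, then H2DCf-DA (5 μM) for 15 min; fluorescence at 485/520 nm. Oligomycin (20 μM) as positive control; data normalized with oligomycin-treated parasites as 100% and untreated as 0%.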

IC50 [3] [µM]	SMILES	Activity [4]	IC50 [5] [µM]	Ratio IC50 [6]	IC50 [7] [µM]	IC50 [12] [µg/mL]	further results
64	CCCCCCCCC[C@@H]1C[C@@H]2CC[C@H]3[C@@H](C(=O)OCCCCNC(=N)N)[C@@H](C)N=C(N1)N23	inactive	130	–	2	–	–
2	CCCCCCCCC[C@@H]1C[C@@H]2CC[C@H]3[C@@H](C(=O)OC(C)CCCCCCC[C@@H]4C[C@@H]5CC[C@@H]6C[C@H](C)NC(=N4)N65)[C@@H](C)N=C(N1)N23 (stereo partly specified) [BATZELLADINE L]	inactive	22	54	2	1.9 (≈ 2.91 µM)	selectivity ratio [13]: 7; Activity [14]: 35%; Activity [15]: 43%
5	CCCCCCC[C@@H]1C[C@@H]2CC[C@H]3[C@@H](C(=O)O[C@H](C)CCCCCCC[C@@H]4C[C@@H]5CC[C@@H]6C[C@H](C)N=C(N4)N65)[C@@H](C)N=C(N1)N23	inactive	10	54	4	–	–
7	CCCCCCCC[C@@H]1C[C@@H]2CC[C@H]3[C@@H](C(=O)OC(C)CCCCCCC[C@@H]4C[C@@H]5CC[C@@H]6C[C@H](C)NC(=N4)N65)[C@@H](C)N=C(N1)N23 (stereo partly specified) [NORBATZELLADINE L]	inactive	85	54	2	–	selectivity ratio [13]: 12; Activity [14]: 30%; Activity [16]: 65%; Activity [15]: 82%

Further lines, the molecule ahead of its results:

SMILES	IC50 [3] [µM]	Activity [4]	IC50 [5] [µM]	Ratio IC50 [6]	IC50 [7] [µM]	IC50 [12] [µg/mL]	further results
CCCC[C@H]1c2nc(=N)[nH]c3c2[C@H](CC3)C[C@@H]1C	–	–	–	–	–	–	IC50 [1]: 17 µg/mL (≈ 69.3 µM)
CCCCC[C@@H]1C[C@H]2CC[C@H]3C[C@@H](CCCCC)NC(=[N+]23)N1.O=C([O-])C(F)(F)F	–	–	–	–	–	–	IC50 [2]: 0.24 µg/mL
CCCCCCCCCc1cc2n(c(=N)n1)CCC2	8	inactive	26	54	2	–	Activity [8]: inactive; Activity [9]: inactive; Activity [10]: inactive; Activity [11]: Non-toxic
CCCCCCC[C@@H]1C[C@@H]2CCC3=C(C(=O)OCCCCCCC[C@@H]4C[C@@H]5CC[C@@H]6C[C@H](C)NC(=N4)N65)C(C)N=C(N1)N32 (stereo partly specified)	–	–	–	–	–	8.5 (≈ 14.3 µM)	–
CCCCCCCCCCCCCCCCOP(=O)([O-])OCC[N+](C)(C)C [MILTEFOSINE]	–	–	122	–	16	–	–
CCC1C=CCC[C@@]2(C[C@@H]3CC[C@@H]4[C@H](C(=O)OCCCCCCCCCCCCCCCC(=O)N(CCCN)C[C@@H](O)CCN)[C@]5(CCC[C@@H](C)O5)NC(=N2)N34)O1 (stereo partly specified)	–	–	–	–	–	6.8 (≈ 8.49 µM)	–
CCCCCCC[C@H]1C[C@H]2CCC3=C(C(=O)OCCCCNC(=N)N)C(CCCCC)N=C(N1)N32 (stereo partly specified)	–	–	–	–	–	5.5 (≈ 11.3 µM)	–
CC/C=C/CCC[C@@H]1C[C@@H]2CC[C@@H]3C[C@@H](CCCCCCC)NC(=[N+]32)N1.O=C([O-])C(F)(F)F	–	–	–	–	–	–	IC50 [2]: 0.24 µg/mL
O=C(Cn1ccnc1[N+](=O)[O-])NCc1ccccc1 [BENZNIDAZOLE]	441	–	477	–	–	–	–
